In ChEMBL document CHEMBL1127335, “Inhibitors of acyl-CoA: cholesterol O-acyl transferase (ACAT) as hypocholesterolemic agents. 6. The first water-soluble ACAT inhibitor with lipid-regulating activity” (J Med Chem, 1994):

What was measured:
[1] = target: T1, Sterol O-acyltransferase 1 (Rattus norvegicus, UniProt O70536); assay: Compound was evaluated for the Acyl coenzyme A:cholesterol acyltransferase inhibition using microsomes isolated from the livers of cholesterol fed rats.; set-up: species or system Liver
T1 sequence (O70536 whole entry): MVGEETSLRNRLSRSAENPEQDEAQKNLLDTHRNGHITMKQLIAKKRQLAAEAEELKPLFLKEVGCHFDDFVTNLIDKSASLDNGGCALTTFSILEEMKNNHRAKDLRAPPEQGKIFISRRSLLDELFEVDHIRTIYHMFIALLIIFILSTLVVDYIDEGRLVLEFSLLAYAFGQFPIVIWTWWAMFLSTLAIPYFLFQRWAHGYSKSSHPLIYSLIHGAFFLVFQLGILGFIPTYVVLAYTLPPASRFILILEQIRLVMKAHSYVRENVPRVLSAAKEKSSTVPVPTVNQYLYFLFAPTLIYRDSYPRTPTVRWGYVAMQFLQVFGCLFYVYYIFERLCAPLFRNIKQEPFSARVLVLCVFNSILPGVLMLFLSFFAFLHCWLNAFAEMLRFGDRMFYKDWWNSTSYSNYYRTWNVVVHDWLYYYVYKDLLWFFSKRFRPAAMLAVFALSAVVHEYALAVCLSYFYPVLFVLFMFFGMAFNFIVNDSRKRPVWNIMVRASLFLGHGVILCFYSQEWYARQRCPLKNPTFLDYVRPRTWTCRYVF
In short: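 Liver microsomes from cholesterol-fed rats served as the ACAT source. IC50 was determined in four separate assays, each using four drug concentrations, and averaged.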

Rattus norvegicus [2] = assay: […] activity in rats at a dose of 1 mg/kg of compound was determined; format: functional
In short: (§1)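 Acute model in rats: one dose given, then ad libitum overnight feeding of chow supplemented with peanut oil (5.5%), cholesterol (1.5%) and cholic acid (0.5%). Plasma cholesterol measured; n = 5/group; mean ± SEM; percent change relative to PCC-fed controls. ED50 is the dose that lowers plasma cholesterol by 50%.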

Rattus norvegicus [3] = assay: […] activity in rats at a dose of 10 mg/kg of compound was determined; format: functional; in short: as §1
Rattus norvegicus [4] = assay: […] activity in rats at a dose of 100 mg/kg of compound was determined; format: functional; in short: as §1
Rattus norvegicus [5] = assay: […] activity in rats at a dose of 3 mg/kg of compound was determined; format: functional; in short: as §1
Rattus norvegicus [6] = assay: […] activity in rats at a dose of 30 mg/kg of compound was determined; format: functional; in short: as §1
Rattus norvegicus [7] = species: Rattus norvegicus; assay: Dose required to lower the plasma cholesterol by 50% in rats was determined; format: functional; in short: as §1
Rattus norvegicus [8] = assay: Chronic effect on preestablished dyslipidemia in rats for HDL-C at 100 mg/kg of compound was determined; format: functional
In short: (§2)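 Plasma total cholesterol measured; HDL-C separated by dextran sulfate precipitation of whole plasma, nonHDL-C derived. n = 5/group, mean ± SEM, % change versus PCC-fed controls; chow-fed controls included.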

Rattus norvegicus [9] = assay: Chronic effect on preestablished dyslipidemia in rats for HDL-C at 10 mg/kg of compound was determined; format: functional; in short: as §2
Rattus norvegicus [10] = assay: Chronic effect on preestablished dyslipidemia in rats for HDL-C at 1 mg/kg of compound was determined; format: functional; in short: as §2
Rattus norvegicus [11] = assay: Chronic effect on preestablished dyslipidemia in rats for HDL-C at 30 mg/kg of compound was determined; format: functional; in short: as §2
Rattus norvegicus [12] = assay: Chronic effect on preestablished dyslipidemia in rats for HDL-C at 3 mg/kg of compound was determined; format: functional; in short: as §2
Rattus norvegicus [13] = assay: Chronic effect on preestablished dyslipidemia in rats for nonHDL-C at 100 mg/kg of compound was determined; format: functional; in short: as §2
Rattus norvegicus [14] = assay: Chronic effect on preestablished dyslipidemia in rats for nonHDL-C at 10 mg/kg of compound was determined; format: functional; in short: as §2
Rattus norvegicus [15] = assay: Chronic effect on preestablished dyslipidemia in rats for nonHDL-C at 1 mg/kg of compound was determined; format: functional; in short: as §2
Rattus norvegicus [16] = assay: Chronic effect on preestablished dyslipidemia in rats for nonHDL-C at 30 mg/kg of compound was determined; format: functional; in short: as §2
Rattus norvegicus [17] = assay: Chronic effect on preestablished dyslipidemia in rats for nonHDL-C at 3 mg/kg of compound was determined; format: functional; in short: as §2
Rattus norvegicus [18] = assay: Chronic effect on preestablished dyslipidemia in rats for total cholesterol at 1 mg/kg of compound was determined; format: functional; in short: as §2
Rattus norvegicus [19] = assay: Chronic effect on preestablished dyslipidemia in rats for total cholesterol at 100 mg/kg of compound was determined; format: functional; in short: as §2
Rattus norvegicus [20] = assay: Chronic effect on preestablished dyslipidemia in rats for total cholesterol at 10 mg/kg of compound was determined; format: functional; in short: as §2
Rattus norvegicus [21] = assay: Chronic effect on preestablished dyslipidemia in rats for total cholesterol at 3 mg/kg of compound was determined; format: functional; in short: as §2
Rattus norvegicus [22] = assay: Chronic effect on preestablished dyslipidemia in rats for total cholesterol at 30 mg/kg of compound was determined; format: functional; in short: as §2
[23] = Partition coefficient was measured by the shake flask method at pH 7.4.; format: physicochemical; conditions: octanol/water
In short: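 Log P determined by shake-flask partitioning at pH 7.4.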

[24] = target: T1, Sterol O-acyltransferase 1; assay: Compound was evaluated for the Acyl coenzyme A:cholesterol acyltransferase inhibition using microsomes isolated from the livers of cholesterol fed rats; set-up: species or system Liver
In short: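 Liver microsomes prepared from cholesterol-fed rats used as ACAT source. IC50 determined from four drug concentrations per assay, in four separate assays, and reported as the mean.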

Caco-2 = assay: Activity of compound in an intestine model using Caco-2 cells; format: functional, cell-based; conditions: Homo sapiens, Caco-2, Intestine
In short: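 CaCo-2 intestinal cells incubated with radiolabeled oleic acid in the presence of test agent; ACAT activity in intact cells read as oleate incorporation into cholesteryl esters, with triglyceride and phospholipid incorporation also followed up to 100 µM. IC50 averaged over three separate experiments.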

Rattus norvegicus [25] = assay: […] activity in rats at a dose of 10 mg/kg was determined; format: functional; in short: as §1
Rattus norvegicus [26] = assay: […] activity in rats at a dose of 30 mg/kg was determined; format: functional; in short: as §1
Rattus norvegicus [27] = assay: Anti hypercholesterolemic activity in rats at a dose of 0.3 mg/kg of compound was determined; format: functional; in short: as §1
Rattus norvegicus [28] = assay: Chronic effect on preestablished dyslipidemia in rats for HDL-C at 0.3 mg/kg of compound was determined; format: functional; in short: as §2
Rattus norvegicus [29] = assay: Chronic effect on preestablished dyslipidemia in rats for HDL-C at 10 […] of compound was determined; format: functional; in short: as §2
Rattus norvegicus [30] = assay: Chronic effect on preestablished dyslipidemia in rats for nonHDL-C at 0.3 mg/kg of compound was determined; format: functional; in short: as §2
Rattus norvegicus [31] = assay: Chronic effect on preestablished dyslipidemia in rats for total cholesterol at 0.3 mg/kg of compound was determined; format: functional; in short: as §2

SMILES: CCCCCCCN(CCCCCSc1nc(-c2ccccc2)c(-c2ccccc2)[nH]1)C(=O)Nc1ccc(F)cc1F [LECIMIBIDE]
- IC50 [1]: 18 nM
- Activity (Rattus norvegicus [2]): 158
- Activity (Rattus norvegicus [3]): 77
- Activity (Rattus norvegicus [4]): 79
- Activity (Rattus norvegicus [5]): 122
- Activity (Rattus norvegicus [6]): 74
- ED50 (Rattus norvegicus [7]): 15.2 mg/kg
- Effect (Rattus norvegicus [8]): 32 mg/dL
- Effect (Rattus norvegicus [9]): 18 mg/dL
- Effect (Rattus norvegicus [10]): 10 mg/dL
- Effect (Rattus norvegicus [11]): 21 mg/dL
- Effect (Rattus norvegicus [12]): 14 mg/dL
- Effect (Rattus norvegicus [13]): 87 mg/dL
- Effect (Rattus norvegicus [14]): 135 mg/dL
- Effect (Rattus norvegicus [15]): 234 mg/dL
- Effect (Rattus norvegicus [16]): 98 mg/dL
- Effect (Rattus norvegicus [17]): 203 mg/dL
- Effect (Rattus norvegicus [18]): 244 mg/dL
- Effect (Rattus norvegicus [19]): 119 mg/dL
- Effect (Rattus norvegicus [20]): 154 mg/dL
- Effect (Rattus norvegicus [21]): 217 mg/dL
- Effect (Rattus norvegicus [22]): 120 mg/dL

SMILES: CC(C)c1cccc(C(C)C)c1OC(=O)[N-]S(=O)(=O)Oc1c(C(C)C)cccc1C(C)C.[Na+]
- logD [23]: 2.98
- IC50 [24]: 5300 nM
- IC50 (Caco-2): 930 nM
- Activity (Rattus norvegicus [2]): 98
- Activity (Rattus norvegicus [25]): 56
- Activity (Rattus norvegicus [5]): 78
- Activity (Rattus norvegicus [26]): 50
- Activity (Rattus norvegicus [27]): 142
- ED50 (Rattus norvegicus [7]): 1.8 mg/kg
- Effect (Rattus norvegicus [28]): 11 mg/dL
- Effect (Rattus norvegicus [29]): 52 mg/dL
- Effect (Rattus norvegicus [10]): 25 mg/dL
- Effect (Rattus norvegicus [11]): 44 mg/dL
- Effect (Rattus norvegicus [12]): 39 mg/dL
- Effect (Rattus norvegicus [30]): 192 mg/dL
- Effect (Rattus norvegicus [14]): 59 mg/dL
- Effect (Rattus norvegicus [15]): 102 mg/dL
- Effect (Rattus norvegicus [16]): 47 mg/dL
- Effect (Rattus norvegicus [17]): 53 mg/dL
- Effect (Rattus norvegicus [31]): 204 mg/dL
- Effect (Rattus norvegicus [18]): 127 mg/dL
- Effect (Rattus norvegicus [20]): 111 mg/dL
- Effect (Rattus norvegicus [21]): 92 mg/dL
- Effect (Rattus norvegicus [22]): 91 mg/dL
